Here are results for 2 compounds from ChEMBL document CHEMBL1125672, “2-acetylpyridine thiosemicarbazones. 13. Derivatives with antifilarial activity” (1991).

Common to all, as to format: functional
The subject of assay [1] is Onchocerca volvulus. Kind of assay: Colorimetric quantification of male Onchocerca volvulus viability, expressed as % inhibition of formazan formation at 5*10e-5 M conc. by using tetrazolium Dye MTT assay. The procedure, abridged:
(§1)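 Male O. volvulus dissected from human nodules within 24 h (kept in medium on ice), cultured without feeder cells in medium with 10% serum; drug from DMSO stock. MTT after 96 h: single worm, 0.5 mg/mL MTT, 30 min at 36.5 °C, formazan dissolved in DMSO 1 h at room temperature, absorbance 490 nm against DMSO blank.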
For orientation: Tetrazolium assays rely on reduction of a dye to a coloured formazan, in cell work by metabolically active cells.

The subject of assay [2] is Onchocerca gutturosa. The assay can be described thus: Mean motility score for treated Onchocerca gutturosa involving LLCMK2 feeder cells at a concentration of 1.21*10e-8M at 0.5 h. Summed up: (§2)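 One male O. gutturosa per well over LLCMK2 feeder cells in MEM with 10% heat-inactivated FCS, antibiotics and bicarbonate, 5% CO2; compound introduced in DMSO (≤0.016%, equal DMSO in controls). Motility scored 0 (immotile) to 10 (maximal control activity) every 30 min to 4.5 h, then at 1, 2, 3, 4 and 7 days.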

In assay [3] the test system is Onchocerca gutturosa. Kind of assay: Mean motility score for treated Onchocerca gutturosa involving LLCMK2 feeder cells at a concentration of 1.21*10e-8M at 1 h. The procedure, abridged:
as §2

For assay [4], the system named is Onchocerca gutturosa. The assay can be described thus: Mean motility score for treated Onchocerca gutturosa involving LLCMK2 feeder cells at a concentration of 1.21*10e-8M at 1.5 h. Summed up:
as §2

The test system of assay [5] is Onchocerca gutturosa. The assay can be described thus: Mean motility score for treated Onchocerca gutturosa involving LLCMK2 feeder cells at a concentration of 1.21*10e-8M at 24 h. The procedure, abridged: as §2
For assay [6], the system named is Onchocerca gutturosa. Kind of assay: Mean motility score for treated Onchocerca gutturosa involving LLCMK2 feeder cells at a concentration of 3.05*10e-9 M at 1 h. The procedure, abridged: as §2
Assay [7] relates to Onchocerca gutturosa. The assay can be described thus: Mean motility score for treated Onchocerca gutturosa involving LLCMK2 feeder cells at a concentration of 1.21*10e-8M at 96 h. The procedure, abridged: as §2
Assay [8] has as its system Onchocerca gutturosa. Kind of assay: Mean motility score for treated Onchocerca gutturosa involving LLCMK2 feeder cells at a concentration of 1.94*10e-7M at 0.5 h. The procedure, abridged:
as §2

Assay [9] deals with Onchocerca gutturosa. Kind of assay: Mean motility score for treated Onchocerca gutturosa involving LLCMK2 feeder cells at a concentration of 1.94*10e-7M at 72 h. Summed up: as §2
Assay [10] deals with Onchocerca gutturosa. Kind of assay: Mean motility score for treated Onchocerca gutturosa involving LLCMK2 feeder cells at a concentration of 1.95*10e-8 M at 48 h. The procedure, abridged:
as §2

Assay [11] concerns Onchocerca gutturosa. The assay can be described thus: Mean motility score for treated Onchocerca gutturosa involving LLCMK2 feeder cells at a concentration of 1.95*10e-8 M at 96 h. Summed up:
as §2

The subject of assay [12] is Onchocerca gutturosa. Kind of assay: Mean motility score for treated Onchocerca gutturosa involving LLCMK2 feeder cells at a concentration of 1.95*10e-8 M at 4 h. Summed up:
as §2

The test system of assay [13] is Onchocerca gutturosa. The assay can be described thus: Mean motility score for treated Onchocerca gutturosa involving LLCMK2 feeder cells at a concentration of 3.05*10e-8 M at 1 h. Summed up: as §2
Assay [14] has as its system Onchocerca gutturosa. The assay can be described thus: Mean motility score for treated Onchocerca gutturosa involving LLCMK2 feeder cells at a concentration of 3.05*10e-8 M at […]. Summed up:
as §2

The subject of assay [15] is Onchocerca gutturosa. Kind of assay: Mean motility score for treated Onchocerca gutturosa involving LLCMK2 feeder cells at a concentration of 3.05*10e-8 M at 2 h. The settings on record: in the assay text read “3.05*10e-9 M” for “3.05*10e-8 M”. Summed up: as §2
The test system of assay [16] is Onchocerca gutturosa. The assay can be described thus: Mean motility score for treated Onchocerca gutturosa involving LLCMK2 feeder cells at a concentration of 3.05*10e-8 M at 2.5 h. The settings on record: in the assay text read “3.05*10e-9 M” for “3.05*10e-8 M”. Summed up:
as §2

Assay [17] deals with Onchocerca volvulus. The assay can be described thus: Colorimetric quantification of male Onchocerca volvulus viability, expressed as % inhibition of formazan formation at 5*10e-6 M conc. by using tetrazolium Dye MTT assay. The procedure, abridged:
as §1

Assay [18] concerns Onchocerca gutturosa. The assay can be described thus: Colorimetric quantification of male Onchocerca gutturosa viability, expressed as % inhibition of formazan formation at 3.1*10e-6 M conc. by using tetrazolium Dye MTT assay. Summed up:
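Single intact male O. gutturosa, cultured with LLCMK2 feeder cells in MEM + 10% heat-inactivated FCS (5% CO2), drug added from DMSO (≤0.016% DMSO in controls). MTT read after 168 h: worm in 0.5 mg/mL MTT, 30 min at 36.5 °C, formazan solubilized in DMSO 1 h at room temperature, absorbance 490 nm vs DMSO blank.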

The test system of assay [19] is Onchocerca gutturosa. The assay can be described thus: Mean motility score for treated Onchocerca gutturosa involving LLCMK2 feeder cells at a concentration of 3.1*10e-6 M at 168 h. Summed up: (§3)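 Single male O. gutturosa worms (obtained following abattoir slaughter) per well in Eagle's MEM with 10% heat-inactivated fetal calf serum, penicillin, streptomycin, amphotericin B and bicarbonate, over LLCMK2 feeder cells, 5% CO2 in air. Drug dissolved in DMSO; controls received matched DMSO ≤0.016%. Motility scored 0 (immotile) to 10 (maximum control activity) every 30 min to 4.5 h, then days 1, 2, 3, 4, 7.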

The test system of assay [20] is Onchocerca gutturosa. The assay can be described thus: Mean motility score for treated Onchocerca gutturosa involving LLCMK2 feeder cells at a concentration of 4.88*10e-8M at 168 h. Summed up:
as §3

The subject of assay [21] is Onchocerca gutturosa. The assay can be described thus: Mean motility score for treated Onchocerca gutturosa involving LLCMK2 feeder cells at a concentration of 4.88*10e-8M at 2.5 h. Summed up:
as §3

In assay [22] the test system is Onchocerca gutturosa. Kind of assay: Mean motility score for treated Onchocerca gutturosa involving LLCMK2 feeder cells at a concentration of 4.88*10e-8M at 24 h. Summed up: as §3
Assay [23] has as its system Onchocerca gutturosa. The assay can be described thus: Mean motility score for treated Onchocerca gutturosa involving LLCMK2 feeder cells at a concentration of 4.88*10e-8M at 3.5 h. The procedure, abridged:
as §3

Assay [24] deals with Onchocerca gutturosa. The assay can be described thus: Mean motility score for treated Onchocerca gutturosa involving LLCMK2 feeder cells at a concentration of 4.88*10e-8M at 48 h. Summed up:
as §3

In assay [25] the test system is Onchocerca gutturosa. Kind of assay: Mean motility score for treated Onchocerca gutturosa involving LLCMK2 feeder cells at a concentration of 5*10e-5 M at 168 h. Summed up: as §3
For assay [26], the system named is Onchocerca gutturosa. Kind of assay: Mean motility score for treated Onchocerca gutturosa involving LLCMK2 feeder cells at a concentration of 1.95*10e-8 M at 3 h. Conditions: in the assay text read “1.95*10e-7 M” for “1.95*10e-8 M”. Summed up: as §2
The test system of assay [27] is Onchocerca gutturosa. The assay can be described thus: Mean motility score for treated Onchocerca gutturosa involving LLCMK2 feeder cells at a concentration of 3.1*10e-6 M at 1.5 h. Summed up:
as §3

Assay [28] relates to Onchocerca gutturosa. Kind of assay: Mean motility score for treated Onchocerca gutturosa involving LLCMK2 feeder cells at a concentration of 3.1*10e-6 M at 2 h. Summed up: as §3
Assay [29] deals with Onchocerca gutturosa. Kind of assay: Mean motility score for treated Onchocerca gutturosa involving LLCMK2 feeder cells at a concentration of 3.1*10e-6 M at 4 h. The procedure, abridged: as §3
Assay [30] has as its system Onchocerca gutturosa. The assay can be described thus: Mean motility score for treated Onchocerca gutturosa involving LLCMK2 feeder cells at a concentration of 1.95*10e-8 M at 0.5 h. Summed up:
as §2

The subject of assay [31] is Onchocerca gutturosa. The assay can be described thus: Mean motility score for treated Onchocerca gutturosa involving LLCMK2 feeder cells at a concentration of 1.95*10e-8 M at 1 h. The procedure, abridged: as §2

Turning to `C/C(=N\NC(S)=Nc1ccccc1N)c1ccccn1`, the Inhibition (in general, the share of the control response that was lost under treatment) with Onchocerca volvulus [1] was 53.8%. Besides, the Motility with Onchocerca gutturosa [2] is 9; in the assay with Onchocerca gutturosa [3] it was 8.5; with Onchocerca gutturosa [4], 4.3; in the assay with Onchocerca gutturosa [5] it was 9; in the assay on Onchocerca gutturosa [6] it was 8.8; with Onchocerca gutturosa [7], 3.8. For the same compound, the figures for the Motility with Onchocerca gutturosa [8] and in the assay with Onchocerca gutturosa [9] were 9.8 and 1.5, respectively.

Turning to `C/C(=N\NC(=S)N1CCCCCC1)c1ccccn1`, the Motility in the assay on Onchocerca gutturosa [10] is 2.5; in the assay on Onchocerca gutturosa [11], 0; in the assay with Onchocerca gutturosa [12], 10; in the assay with Onchocerca gutturosa [13], 9; with Onchocerca gutturosa [14], 8.5; in the assay with Onchocerca gutturosa [15] it was 9.8. Also, the Motility in the assay on Onchocerca gutturosa [16] amounted to 8.3; in the assay on Onchocerca gutturosa [19], 0; in the assay with Onchocerca gutturosa [20] it was 0; in the assay with Onchocerca gutturosa [21], 8.3; in the assay on Onchocerca gutturosa [22], 4; with Onchocerca gutturosa [23], 8.5. Besides, the Motility with Onchocerca gutturosa [24] is recorded as 4; with Onchocerca gutturosa [25], 0; with Onchocerca gutturosa [26], 10; in the assay with Onchocerca gutturosa [27] it was 9.8; with Onchocerca gutturosa [28], 9.8; in the assay on Onchocerca gutturosa [29] it was 9. Moreover, the values for the Motility in the assay with Onchocerca gutturosa [30] and in the assay on Onchocerca gutturosa [31] were 8.8 and 9.5, respectively. Also, the Inhibition in the assay with Onchocerca volvulus [17] was determined as 58.2%; in the assay with Onchocerca gutturosa [18], 90.2%.
